According to ChEMBL document CHEMBL2331249, “Cytotoxicity of lapachol, β-lapachone and related synthetic 1,4-naphthoquinones against oesophageal cancer cells” (Eur J Med Chem, 2013):
Calls of active or inactive are those of the source. No cut-off for these calls is given here.

Columns and labels:
[1] = Cytotoxicity against human WHCO1 cells after 48 hrs by MTT assay; details: WHCO1, 48 h
[2] = test system: NIH3T3; test: Cytotoxicity against mouse NIH/3T3 cells after 96 hrs by MTT assay; type: cell-based; details: for IC50: Mus musculus, NIH3T3, 96 h; for Activity: mouse, nih3t3, 96 h
How it was run: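 NIH3T3 fibroblasts kept in DMEM with 10% heat-inactivated FCS plus penicillin/streptomycin/amphotericin at 37 °C, 9% CO2. Seeded at 1000 cells/well overnight, then exposed to 0, 10, 100, 1 000 and 10 000 nM or vehicle (0.02% v/v) for 96 h.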

[3] = Ratio of cisplatin IC50 to compound IC50 for human WHCO1 cells after 48 hrs by MTT assay
[4] = test system: WHCO1; test: Induction of apoptosis in human WHCO1 cells assessed as PARP cleavage at 5 to 10 uM after 6 to 48 hrs by MTT assay; type: functional, cell-based; details: in the assay text read “by Western blot analysis” for “by MTT assay”
How it was run: (§1)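 Western blot of WHCO1 cells given varying concentrations for 6, 24 and 48 h, protein extracted at each time point. PARP cleavage to […] 85 kDa fragments taken as the apoptosis marker; c-Jun levels probed on the same blots.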

[5] = test system: WHCO1; test: Induction of apoptosis in human WHCO1 cells assessed as PARP cleavage at 20 uM after 6 to 48 hrs by MTT assay; type: functional, cell-based; details: in the assay text read “by Western blot analysis” for “by MTT assay”
How it was run: as §1

[6] = test system: WHCO1; test: Induction of apoptosis in human WHCO1 cells assessed as increase in c-jun level after 6 to 24 hrs by MTT assay; type: functional, cell-based; details: in the assay text read “by Western blot analysis” for “by MTT assay”
How it was run: as §1

[7] = Ratio of cisplatin IC50 to compound IC50 for human WHCO1 cells after 24 hrs by MTT assay; type: functional
[8] = Cytotoxicity against human WHCO1 cells after 24 hrs by MTT assay; type: functional, cell-based; details: WHCO1, 24 h

O=C1C=C(C(O)c2cccc(F)c2)C(=O)c2ccccc21 (stereo not given)
IC50 [1]: 5.5 µM | IC50 [2]: 82 µM | Ratio IC50 [3]: 2

Cc1cc(Cl)ccc1C(O)C1=CC(=O)c2ccccc2C1=O (stereo not given)
IC50 [1]: 3.4 µM | IC50 [2]: 7.4 µM | Ratio IC50 [3]: 2

CC(C)=CC(O)C1=CC(=O)c2ccccc2C1=O (stereo not given)
IC50 [1]: 5.2 µM

O=C(C1=CC(=O)c2ccccc2C1=O)c1ccc(Cl)cc1
IC50 [1]: 72.9 µM

O=C1C=C([C@H](O)c2ccccc2)C(=O)c2ccccc21
Activity [4]: inactive | IC50 [1]: 4.3 µM | Activity [5]: Active | Activity [6]: Dose-dependent effect

O=C1C=C(C(O)CCc2ccccc2)C(=O)c2ccccc21 (stereo not given)
IC50 [1]: 4.8 µM | Ratio IC50 [3]: 2

O=C(C1=CC(=O)c2ccccc2C1=O)c1ccc(F)cc1
IC50 [1]: 74.9 µM

O=C1C=C(C(O)c2cccc(Cl)c2)C(=O)c2ccccc21 (stereo not given)
IC50 [1]: 7.3 µM | Activity [2]: Non-toxic | Ratio IC50 [3]: 2

O=C(C1=CC(=O)c2ccccc2C1=O)c1ccoc1
IC50 [1]: 96.9 µM

O=C1C=C(c2ccccc2)C(=O)c2ccccc21
IC50 [1]: 11.7 µM | Ratio IC50 [3]: 2

O=C1C=C(C(O)c2ccoc2)C(=O)c2ccccc21 (stereo not given)
IC50 [1]: 10.9 µM | Ratio IC50 [3]: 2

O=C1C=C(C(O)c2ccc(F)cc2)C(=O)c2ccccc21 (stereo not given)
IC50 [1]: 5.1 µM | IC50 [2]: 11.7 µM | Ratio IC50 [3]: 2

O=C(C1=CC(=O)c2ccccc2C1=O)c1cccc(F)c1
IC50 [1]: 94.8 µM

CC1(C)CCC2=C(O1)C(=O)c1ccccc1C2=O [ALPHA-LAPACHONE]
IC50 [1]: 28.7 µM

CC1(C)OC2=C(CC1Br)C(=O)C(=O)c1ccccc12 (stereo not given)
IC50 [1]: 1.8 µM | Ratio IC50 [3]: 9

O=C1C=C(Cc2ccccc2)C(=O)c2ccccc21
IC50 [1]: 21.6 µM

CC1(C)CC2=C(O1)c1ccccc1C(=O)C2=O [NOR-BETA-LAPACHONE]
IC50 [1]: 2.4 µM | Ratio IC50 [3]: 7

Cc1cc(Cl)ccc1C(=O)C1=CC(=O)c2ccccc2C1=O
IC50 [1]: 50.4 µM

O=C1C=C(C(O)c2ccccc2)C(=O)c2ccccc21 (racemic)
Activity [4]: inactive | IC50 [1]: 3.9 µM | Activity [5]: Active | Activity [2]: Non-toxic | Ratio IC50 [3]: 11 | Activity [6]: Dose-dependent effect

O=C(C1=CC(=O)c2ccccc2C1=O)c1ccccc1
IC50 [1]: 63.4 µM

O=C(C1=CC(=O)c2ccccc2C1=O)c1cccc(Cl)c1
IC50 [1]: 94.8 µM

O=C(CCc1ccccc1)C1=CC(=O)c2ccccc2C1=O
IC50 [1]: 83.7 µM

CC1(C)CCC2=C(O1)c1ccccc1C(=O)C2=O [LAPACHONE]
IC50 [1]: 1.6 µM | Ratio IC50 [3]: 10

C=CC(O)C1=CC(=O)c2ccccc2C1=O (stereo not given)
IC50 [1]: 4.3 µM

CC(O)C1=CC(=O)c2ccccc2C1=O (stereo not given)
IC50 [1]: 6.4 µM

O=C1C=C(C(O)c2ccc3ccccc3c2)C(=O)c2ccccc21 (stereo not given)
Ratio IC50 [7]: 2 | IC50 [8]: 2.4 µM

CC(C)=CCC1=CC(=O)c2ccccc2C1=O [DEOXYLAPACHOL]
IC50 [1]: 15 µM

CC1(C)OC2=C(CC1O)C(=O)C(=O)c1ccccc12 (stereo not given)
IC50 [1]: 6.5 µM | Ratio IC50 [3]: 2

CC(C)=CCC1=C(O)C(=O)c2ccccc2C1=O [LAPACHOL]
IC50 [1]: 24.1 µM

O=C1C=C(C(O)c2ccc(Cl)cc2)C(=O)c2ccccc21 (stereo not given)
IC50 [1]: 3 µM | Activity [2]: Non-toxic | Ratio IC50 [3]: 2

O=C1C=C([C@@H](O)c2ccccc2)C(=O)c2ccccc21
Activity [4]: inactive | IC50 [1]: 3.8 µM | Activity [5]: Active | Activity [6]: Dose-dependent effect
